Source: ChEMBL document CHEMBL4513216, “Probing the Open Global Health Chemical Diversity Library for Multistage-Active Starting Points for Next-Generation Antimalarials” (ACS Infect Dis, 2020)

assay: Toxicity liver stage against HepG2, at 10uM; type: cell-based; parameters: test concentration 10 uM, cell line HepG2-A16-CD81EGFP; settings: human, HepG2-A16-CD81EGFP cells; read-out: INHIBITION
In short: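 Uninfected HepG2-A16-CD81EGFP cells, 3 × 10^3 per well, 1536-well, plated on prespotted compound at 10 μM final, parasite-free screening media added to match infected plates; puromycin 10 μM positive, DMSO 0.5% negative; run in parallel with 48 h PbLuc assay at 37 °C, 5% CO2; viability by CellTiter-Glo luminescence, normalized to controls.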

SMILES | cytotoxicity at 10 µM [%]
CN(C(=O)CN1CCC(NC(=O)c2cccs2)CC1)c1ccccc1 | -8.55
O=C(c1ccnnc1)N1CCN(Cc2cccnc2)c2ncccc2C1 | 0.121
O=S(=O)(c1ccc(F)cc1)N1CCCC(c2nccs2)C1 (centres undefined) | -6.74
Cc1oc(C(=O)O)cc1S(=O)(=O)Nc1c(F)cccc1-n1cccn1 | -3.45
CN1CCCN(S(C)(=O)=O)c2cc(F)ccc21 | -2.24
CCC(CCNCc1cnc(C2CCC2)s1)N1CCCC1=O (centres undefined) | -3.13
CCCC(O)CNc1cncc(Br)c1 (centres undefined) | 22.2
CC(Cn1cccn1)NC(=O)NCc1cccnc1OC1CCCC1 (centres undefined) | 4.86
Cc1cccnc1CC(C)NC1CCSCC1 (centres undefined) | 2.28
N#CC1(C(=O)N2C[C@@H]3CC[C@H]2CN(Cc2ccncc2)C3)CCOCC1 | -11.9
CN1CCOCC2(CCCN(C(=O)c3ccccc3F)C2)C1 (centres undefined) | -91.4
O=C(Cc1ccccc1O)NC1CCCN(c2ccccc2F)C1=O (centres undefined) | -13.7
Cc1ccn(-c2cncc(C(N)=O)c2)n1 | 0.0642
CN1CCN(Cc2noc(CC3CCc4ccccc43)n2)CC1 (centres undefined) | -20.1
CC(=O)N1CCCN(C(=O)C(C)n2cncn2)CC1 (centres undefined) | -0.227
CC(C)c1nc(CN(C)C(=O)CCS(=O)(=O)c2ccccc2)no1 | -20.3
CCOC(=O)N1CCN(C(=O)C(C)n2ccnc2C(C)C)CC1 (centres undefined) | -9.28
Cc1cccc(CN2C(=O)CC[C@@H]3[C@H]2CCN3Cc2ccc(C)s2)n1 | 5.45
CS(=O)(=O)NC[C@@H]1OC[C@H]2CN(Cc3ccccc3)CC[C@H]21 | 4.82
CCN(C(=O)CN1CCC(c2cc3ccccc3[nH]2)CC1)C1CC1 | 0.99
CN(CCN1CCOC1=O)CC(=O)Nc1cc(F)cc(F)c1 | -49.5
CCN(CCN(C)C)c1nc(CCN)nc2sc(C)c(C)c12 | -1.78

SMILES | cytotoxicity at 10 µM [%]
O=C(O)C1CCCN1c1nc(-c2ccc(Cl)cc2)cc(C(F)(F)F)n1 (centres undefined) | 30.1
COCC1CN(Cc2ccc(OC)cc2)Cc2nnn(CC3CC3)c21 (centres undefined) | -2.47
CCc1nccn1CCC(=O)N1CC[C@@H](c2ccc(F)cc2)[C@H](O)C1 | -7.79
CCn1cc2c(n1)C(COCC1CC1)CN(C(=O)c1cnoc1C)C2 (centres undefined) | 17.5
Cc1c(C)n(-c2ccccn2)c2nc3c(c(N)c12)CCCCC3 | 6.1
O=C(NCC1CCOCC1)[C@@H]1C[C@@H]2[C@@H](CCN2Cc2nccs2)O1 | 0.11
Cc1ccc(C)c(OCc2cc(C(=O)N(C)CC(O)CO)no2)c1 (centres undefined) | 2.55
CN(C)C(=O)c1cncnc1-c1ccc(CNC(=O)C2CC2)cc1 | 2.33
O=C(NCCCN1CCC(OC2CCCCC2)CC1)C1CCCC1 | 2.24
COC1COC2(CCN(C(=O)c3cocn3)CC2)C1 (centres undefined) | 9.64
CCOc1ccc(S(=O)(=O)N(CCOC)Cc2ccoc2)cc1F | 8.31
CCc1nc(CN2CCCN(CC(=O)Nc3cccnc3)CC2)no1 | -17.4
O=C(NCc1ccccc1F)N1CCCCC1C1OCCO1 (centres undefined) | 2.01
CC(C)c1noc(-c2ccc(NCc3noc(C(C)C)n3)nc2)n1 | -6.49
Cc1ccc(Nc2cc(N3CCN(S(C)(=O)=O)CC3)nc(C)n2)cc1 | 6.91
O=C(CNC(=O)C1CCCC1)NCc1cnn(-c2ccc(F)cc2F)c1 | 8.21
c1ccc(OCc2noc3c2CN(c2ncccn2)CC3)nc1 | -3.25
Cc1ccc(C(C)NCc2cn(CCC(N)=O)c3ccccc23)cc1C (centres undefined) | -1.69
CN1CCN(c2ncccn2)CC12CCC(=O)N(CC1CC1)CC2 (centres undefined) | 2.6
CCCc1noc(CN2CCC(N(C)Cc3nnc(C4CC4)o3)C2)n1 (centres undefined) | -0.775
COCC1CCN(C(C(=O)O)c2c(F)cccc2OC(C)C)CC1 (centres undefined) | 0.515
CCC(C(=O)NCC1=CCN(C)CC1)c1ccccc1 (centres undefined) | -7.66

SMILES | cytotoxicity at 10 µM [%]
CC(NCc1ccccc1Cl)c1ccc(OCC(=O)NC2CC2)cc1 (centres undefined) | -12.7
O=C(NCCOc1ccc(F)c(F)c1)NCc1ccncc1 | -8.25
Cc1cnc2n(c1=O)C(CC(=O)NCc1cc(-c3cccs3)on1)CS2 (centres undefined) | -1.51
CN(Cc1ccco1)[C@@H]1CN(Cc2ccccn2)C[C@@H]2CCCO[C@@H]21 | 0.34
Cc1ccc(-c2nc(CC(=O)N3CCCC(NC(=O)C(C)C)C3)cs2)o1 (centres undefined) | -50.5
CCC=C(C)C(=O)N1CSCC1C(=O)NC1=NCCS1 (centres undefined) | 11.8
Cc1cc(-c2ccc(C(C)N3CCCCC3)cc2)cnc1N (centres undefined) | -3.44
c1cncc(CN2CC(Cc3nccc4cc[nH]c34)C2)c1 | -2.26
Cc1sc(Br)cc1S(=O)(=O)NCc1ccccn1 | -3.85
CC(O)CN1CCN(C(=O)c2ccn(-c3cccc(Cl)c3)n2)CC1 (centres undefined) | -6.8
CN(Cc1ccsc1)C(=O)Nc1ccc(S(C)(=O)=O)cc1 | -4.77
OCc1ccc(N2CCN(c3ncccn3)CC2)c(F)c1 | -23.8
CNC(=O)[C@@H]1C[C@H](N)CN1S(=O)(=O)c1cc(C)c(Cl)cc1C | -0.869
COCCCNC(=O)Nc1ccc(F)c(C(N)=O)c1 | -12.9
Cn1c(N)nnc1SCC1OCCc2ccccc21 (centres undefined) | 0.355
NC(=O)CN1CCC(c2cncc(-c3cccc(Cl)c3)n2)CC1 | -26.4
COCCN1CC(=O)N(C(C)C)C(C)(C)C1 | 1.31
CCc1cc(N2CCC(n3cc(C(=O)NCC(C)C)nn3)CC2)ncn1 | 41.4
Cc1nn(C)c(C)c1C1CCCN1C(=O)CCNc1ncccn1 (centres undefined) | -7.37
NC(=O)c1cnc(NC2CCN(c3ccccc3)CC2)c(Cl)c1 | 6.07
COC(=O)CCCC(=O)N1CCCCC1c1ccc(F)cc1 (centres undefined) | -42.7
CN(CCc1cn[nH]c1)C(=O)CCc1ccc(Cl)cc1 | 1.82

SMILES | cytotoxicity at 10 µM [%]
O=c1[nH]nc(SCC2CCCO2)n1C1CC1 (centres undefined) | 0.0288
Cc1cccc(N2CCOCC3(C2)CN(c2ccccc2)C(=O)CO3)n1 (centres undefined) | -4.53
Cc1cc(NC(C)c2nnn[nH]2)n2nc(C)c(C)c2n1 (centres undefined) | 9.4
COc1cccc2c1OCC(CNC(=O)Cc1c(C)nc(N)nc1C)C2 (centres undefined) | -140
O=C(CSc1ccc2c(c1)OCCO2)NS(=O)(=O)c1cccnc1 | -5.72
O=C(NC1CC1)c1ccnc(-c2cc(NCCO)nc3[nH]ccc23)c1 | 5.61
CCc1nc(C)c(-c2nccn2CC2CCN(C3CCCC3)CC2)[nH]1 | 3.98
Cc1nc(CN(C)C(=O)Nc2cccc(C)c2C)no1 | -0.739
Fc1ccc(CCN2CCC(c3nnc(-c4cccnc4)o3)CC2)cc1 | 6.59
CN(C)C(=O)N1CCN(Cc2ccccc2)[C@@H]2CS(=O)(=O)C[C@@H]21 | -12.6
CN(C)S(=O)(=O)N1C[C@@H]2C[C@H](C(=O)Nc3cccnc3)[C@H](C1)O2 | -71.7
Cc1nc(CNC(=O)N2CCN(c3ccc(Cl)cn3)CC2)sc1C | 3.92
CCCN(Cc1cccc(OCCO)c1)Cc1ccccc1OC | 5.15
Cc1ccc(CN2CC[C@H]3C[C@@H](c4nc(C5CC5)cs4)O[C@@H]3C2)o1 | -4.29
C=c1ncsc1=C1NN=C(C2CCCN2C(=O)c2ccn(CC)n2)O1 (centres undefined) | -7.82
Cc1nc(-c2cnn(C)c2)nc2c1CN(C(=O)c1cccn1C)CC2 | 4.87
Cc1cc2c(=O)n3c(nc2s1)CCN(C(=O)c1nn(C)cc1Cl)CC3 | 16.6
O=C1O[C@@H]2CN(Cc3cc4ccccc4s3)C[C@@H]2N1Cc1ccccn1 | 10.2
COc1ccc(CCNC(=O)N2CCN(C)[C@@H]3CS(=O)(=O)C[C@@H]32)cc1 | 6.05
CCc1ccc(CNC(=O)CCNS(=O)(=O)c2cn(C)c(C)n2)s1 | 6.13
CCn1cnnc1CNS(=O)(=O)N1CCCC1c1ccc(C)o1 (centres undefined) | -144
CC(=O)N(CCc1nc(-c2cc(C(N)=O)oc2C)cs1)C(C)C | 0.988

SMILES | cytotoxicity at 10 µM [%]
Cc1ccc(CN2CC[C@@]3(O)CCN(S(=O)(=O)N(C)C)C[C@H]3C2)cc1C | -1.42
CCCc1nnc(NC(=O)NC2CCOc3ccccc32)s1 (centres undefined) | 3.72
Cc1onc(-c2ccncc2)c1C(=O)NC1CCCOC1 (centres undefined) | 4.51
O=C(NCCn1nc(C2CCNC2)c2cccnc21)c1ccccc1 (centres undefined) | -23.9
CCc1csc(C2CCCN(C(=O)c3cnc[nH]3)C2)n1 (centres undefined) | 1.78
COc1ccccc1N1CCC(CNCc2ccc(C#N)cc2)C1 (centres undefined) | -12.1
Cn1cccc1C(=O)N1CC[C@H]2[C@H]1CCN2CC1CCOCC1 | -4.81
COCc1nc(C(=O)N2CCCC2c2cccc(C)c2)cs1 (centres undefined) | -8.93
O=C(CCN1CCCCO1)NC1CCCN(CC2CCCCC2)C1 (centres undefined) | 4.21
C[C@@H]1CN(CCOc2ccc(Cl)cc2)CC[C@@]1(O)C1CCOCC1 | 19.4
COc1ccc(Cl)cc1NC(=O)N1CCc2nc(NC(C)=O)sc2C1 | 12.1
O=C(O)C1(Cc2cccc(-c3ccc(F)c(F)c3)c2)CCOCC1 | -2.5
O=C(c1cnccn1)N1C[C@H]2CC[C@@H](C1)N(C(=O)Cc1ccsc1)C2 | -13.3
Cc1cnc(N2CCO[C@@H]3CC(COCc4cccnc4)C[C@H]32)nc1 (some centres undefined) | 3.93
Cc1cc(NC(C)c2nncn2C2CCCC2)n2nc(C)c(C)c2n1 (centres undefined) | 13.7
O=C(c1ccnn1COc1ccc(Cl)cc1)N1CCOCC1 | -3.94
CCN(Cc1ccccn1)Cc1cc(Cl)ccc1OC | 1.45
Cn1ncnc1-c1ccnc(NCc2ccccn2)n1 | -2.46
COc1cc(NC(=O)c2ccccc2F)c(C(=O)N(C)C)cc1OC | -14.8
Cc1ccc(N2CCOCC3(CCCN(c4ncc(F)cn4)C3)C2)nn1 (centres undefined) | -123
O=C(NS(=O)(=O)c1cccc(F)c1)c1ccccc1F | 9.39
